# Reference: ChEMBL document CHEMBL4177755, “Combating Drug-Resistant Fungi with Novel Imperfectly Amphipathic Palindromic Peptides” (J Med Chem, 2018)
# Columns and labels:
# Staphylococcus aureus [1] = test: Antibacterial activity against Staphylococcus aureus ATCC 25923 after 24 hrs; format: functional; settings: ATCC 25923, 24 h
# How it was run: (§1)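 Modified NCCLS broth microdilution. Mid-log bacteria at (0.5−1) × 10^5 CFU/mL in MHB were mixed 1:1 with peptide serially diluted in 0.2% BSA and incubated 24 h at 37 °C. Absorbance was read at 492 nm; MIC is the lowest concentration inhibiting 95% of growth. At least 3 repeats.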
# Candida albicans [2] = test: Antifungal activity against fluconazole-resistant Candida albicans 17546 after 48 hrs by broth microdilution method; format: functional; settings: Candida albicans, 17546, 48 h
# How it was run: (§2)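 Modified CLSI M27-A2 broth microdilution. Yeast at (0.5−1) × 10^3 CFU/mL in MOPS-buffered RPMI 1640 was mixed 1:1 with peptide serially diluted in 0.2% BSA and incubated 48 h at 28 °C. Absorbance was read at 492 nm; MIC is the lowest concentration inhibiting 95% of growth. Triplicate, three biological replicates.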
# Candida albicans [3] = test: Antifungal activity against Candida albicans cgmcc 2.2086 in presence of KCl by broth dilution method; format: functional
# Candida albicans [4] = test: Antifungal activity against Candida albicans SP3902 after 48 hrs by broth microdilution method; format: functional; settings: SP3902, 48 h; how it was run: as §2
# Candida albicans [5] = test: Antifungal activity against Candida albicans SP3876 after 48 hrs by broth microdilution method; format: functional; settings: SP3876, 48 h; how it was run: as §2
# Escherichia coli [6] = test: Antibacterial activity against Escherichia coli ATCC 25922 after 18 hrs in presence of NaCl by broth dilution method; format: functional; settings: ATCC 25922, 18 h
# Escherichia coli [7] = test: Bactericidal activity against Escherichia coli ATCC 25922; format: functional; settings: read-out: MBC99.9
# How it was run: (§3)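 Wells from the 24 h, 37 °C MHB microdilution plates (bacteria at a final (0.5−1) × 10^5 CFU/mL; peptide diluted in 0.2% BSA) were plated on agar and incubated overnight. MBC is the lowest concentration killing >99.9% of cells. Each test was reproduced at least 3 times.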
# Candida albicans [8] = test: Fungicidal activity against Candida albicans cgmcc 2.2086 after 96 hrs; format: functional; settings: cgmcc 2.2086, 96 h, read-out: MFC99.9
# How it was run: (§4)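 After the 48 h, 28 °C broth microdilution in MOPS-buffered RPMI 1640 (inoculum (0.5−1) × 10^3 CFU/mL), 50 μL from each well was plated on YM agar for a further 48 h at 28 °C. MFC is the lowest concentration killing at least 99.9% of cells. Triplicate, three biological replicates.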
# Candida albicans [9] = test: Antifungal activity against fluconazole-resistant Candida albicans 56214 after 48 hrs by broth microdilution method; format: functional; settings: Candida albicans, 56214, 48 h; how it was run: as §2
# Escherichia coli [10] = test: Bactericidal activity against Escherichia coli 1005; format: functional; settings: read-out: MBC99.9; how it was run: as §3
# Pichia kudriavzevii = test: Fungicidal activity against Candida krusei cgmcc 2.1857 after 96 hrs; format: functional; settings: cgmcc 2.1857, 96 h, read-out: MFC99.9
# How it was run: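 Wells from the 48 h, 28 °C RPMI 1640/MOPS microdilution plates were plated on YM agar and incubated a further 48 h at 28 °C. MFC is the lowest concentration killing at least 99.9% of cells. Run in triplicate with three biological replicates.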
# Salmonella typhimurium = test: Antibacterial activity against Salmonella typhimurium ATCC 14028 after 24 hrs; format: functional, Salmonella enterica subsp. enterica serovar Typhimurium; settings: Salmonella enterica, ATCC 14028, 24 h
# How it was run: (§5)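 Broth microdilution. Mid-log bacteria in MHB at a final (0.5−1) × 10^5 CFU/mL were mixed with equal volumes of peptide serially diluted in 0.2% BSA. Plates were incubated 24 h at 37 °C and read at A492. MIC is the lowest concentration inhibiting 95% of growth. Each test was repeated at least 3 times.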
# Staphylococcus aureus [11] = test: Antibacterial activity against methicillin-resistant Staphylococcus aureus ATCC 4330 after 24 hrs; format: functional; settings: ATCC 4330, 24 h; how it was run: as §1
# Candida albicans [12] = test: Antifungal activity against Candida albicans cgmcc 2.2086 after 48 hrs by broth microdilution method; format: functional; settings: cgmcc 2.2086, 48 h; how it was run: as §2
# Escherichia coli [13] = test: Antibacterial activity against Escherichia coli ATCC 25922 after 18 hrs in presence of MgCl2 by broth dilution method; format: functional; settings: ATCC 25922, 18 h
# [14] = Cytotoxicity against mouse RAW264.7 cells assessed as cell viability at 2 to 64 uM after 24 hrs by MTT assay relative to control; format: cell-based; settings: read-out: Activity
# How it was run: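 MTT viability assay. RAW264.7 or HEK293T cells at (1.0−2.0) × 10^5 per well were exposed to a peptide concentration series for 24 h at 37 °C in 5% CO2. MTT was then added at 0.5 mg/mL final for 4 h; formazan was dissolved in DMSO and read at 570 nm. Results average three independent trials.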
# [15] = tested on: Staphylococcus epidermidis; test: Antibacterial activity against Staphylococcus epidermidis ATCC 12228 after 24 hrs; format: functional; settings: ATCC 12228, 24 h; how it was run: as §5
# Candida albicans [16] = test: Antifungal activity against Candida albicans SP3931 after 48 hrs by broth microdilution method; format: functional; settings: SP3931, 48 h; how it was run: as §2
# Candida albicans [17] = test: Antifungal activity against Candida albicans 58288 after 48 hrs by broth microdilution method; format: functional; settings: Candida albicans, 58288, 48 h; how it was run: as §2
# Erythrocyte = test: Hemolytic activity in human RBC after 1 hr; format: ADME, cell-based
# How it was run: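 Fresh human erythrocytes, diluted 10-fold in PBS pH 7.4, were mixed with equal volumes of peptide and held 1 h at 37 °C. After centrifugation at 1000g, supernatant hemoglobin was read at 576 nm. PBS set 0% and 0.1% Triton X-100 set 100% lysis. MHC is the concentration causing 10% hemolysis. At least three experiments were run, each in technical triplicate.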
# [18] = Antibacterial activity against Salmonella pullorum ATCC 7913 after 24 hrs; format: functional, Salmonella enterica subsp. enterica serovar Pullorum; settings: Salmonella enterica, ATCC 7913, 24 h; how it was run: as §5
# Staphylococcus aureus [19] = test: Bactericidal activity against methicillin-resistant Staphylococcus aureus ATCC 4330; format: functional; settings: read-out: MBC99.9
# How it was run: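 Bacteria at (0.5−1) × 10^5 CFU/mL in MHB were exposed to serially diluted peptide (0.2% BSA) for 24 h at 37 °C, then 50 μL aliquots were plated on agar overnight. MBC is the lowest concentration killing >99.9% of cells. At least 3 repeats.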
# Candida albicans [20] = test: Antifungal activity against Candida albicans SP3903 after 48 hrs by broth microdilution method; format: functional; settings: SP3903, 48 h; how it was run: as §2
# [21] = tested on: Staphylococcus epidermidis; test: Bactericidal activity against Staphylococcus epidermidis ATCC 12228; format: functional; settings: read-out: MBC99.9; how it was run: as §3
# Staphylococcus aureus [22] = test: Bactericidal activity against Staphylococcus aureus ATCC 25923; format: functional; settings: read-out: MBC99.9; how it was run: as §3
# Candida albicans [23] = test: Fungicidal activity against Candida albicans 58288 after 96 hrs; format: functional; settings: Candida albicans, 58288, 96 h; read-out: MFC99.9; how it was run: as §4
# Candida albicans [24] = test: Antifungal activity against Candida albicans cgmcc 2.2086 in presence of MgCl2 by broth dilution method; format: functional
# Candida albicans [25] = test: Antifungal activity against Candida albicans cgmcc 2.2086 in presence of FeCl3 by broth dilution method; format: functional
# Escherichia coli [26] = test: Antibacterial activity against Escherichia coli ATCC 25922 after 18 hrs in presence of NH4Cl by broth dilution method; format: functional; settings: ATCC 25922, 18 h
Substance,MIC95 (Staphylococcus aureus [1]) [µM],MIC95 (Candida albicans [2]) [µM],MIC (Candida albicans [3]) [µM],MIC95 (Candida albicans [4]) [µM],MIC95 (Candida albicans [5]) [µM],MIC (Escherichia coli [6]) [µM],MBC (Escherichia coli [7]) [µM],MFC (Candida albicans [8]) [µM],MIC95 (Candida albicans [9]) [µM],MBC (Escherichia coli [10]) [µM],MFC (Pichia kudriavzevii) [µM],MIC95 (Salmonella typhimurium) [µM],MIC95 (Staphylococcus aureus [11]) [µM],MIC95 (Candida albicans [12]) [µM],MIC (Escherichia coli [13]) [µM],"viability at 24 h, up to 64 µM [14] [%]",MIC95 [15] [µM],MIC95 (Candida albicans [16]) [µM],MIC95 (Candida albicans [17]) [µM],HC10 (Erythrocyte) [µM],also measured
H-RIRIIIRIR-NH2,4,2,4,2,1,8,8,8,2,8,4,4,4,4,8,70 to 80,4,4,2,> 128,MIC95 [18]: 4 µM; MBC (Staphylococcus aureus [19]): 4 µM; MIC95 (Candida albicans [20]): 2 µM; MBC [21]: 8 µM; MBC (Staphylococcus aureus [22]): 8 µM; MFC (Candida albicans [23]): 4 µM; MIC (Candida albicans [24]): 4 µM; MIC (Candida albicans [25]): 4 µM; MIC (Escherichia coli [26]): 4 µM
H-RLLRRLRRLLR-NH2,8,8,16,4,4,4,16,16,8,4,8,8,8,8,2,70 to 80,4,8,4,> 128,MIC95 [18]: 8 µM; MBC (Staphylococcus aureus [19]): 16 µM; MIC95 (Candida albicans [20]): 4 µM; MBC [21]: 4 µM; MBC (Staphylococcus aureus [22]): 16 µM; MFC (Candida albicans [23]): 16 µM; MIC (Candida albicans [24]): 32 µM; MIC (Candida albicans [25]): 8 µM; MIC (Escherichia coli [26]): 4 µM
H-RLRLLLRLR-NH2,8,16,16,4,4,4,8,16,8,8,8,4,4,8,4,70 to 80,4,8,8,> 128,MIC95 [18]: 4 µM; MBC (Staphylococcus aureus [19]): 4 µM; MIC95 (Candida albicans [20]): 8 µM; MBC [21]: 8 µM; MBC (Staphylococcus aureus [22]): 8 µM; MFC (Candida albicans [23]): 16 µM; MIC (Candida albicans [24]): 8 µM; MIC (Candida albicans [25]): 8 µM; MIC (Escherichia coli [26]): 4 µM
H-RRFRFFFRFRR-NH2,8,2,16,4,4,4,4,16,4,4,2,4,4,4,2,70 to 80,4,4,2,> 128,MIC95 [18]: 2 µM; MBC (Staphylococcus aureus [19]): 8 µM; MIC95 (Candida albicans [20]): 2 µM; MBC [21]: 4 µM; MBC (Staphylococcus aureus [22]): 16 µM; MFC (Candida albicans [23]): 8 µM; MIC (Candida albicans [24]): 4 µM; MIC (Candida albicans [25]): 4 µM; MIC (Escherichia coli [26]): 4 µM
H-RRLRLLLRLRR-NH2,4,8,32,4,4,4,4,16,4,4,8,4,8,8,2,70 to 80,4,8,8,> 128,MIC95 [18]: 2 µM; MBC (Staphylococcus aureus [19]): 16 µM; MIC95 (Candida albicans [20]): 2 µM; MBC [21]: 4 µM; MBC (Staphylococcus aureus [22]): 8 µM; MFC (Candida albicans [23]): 8 µM; MIC (Candida albicans [24]): 8 µM; MIC (Candida albicans [25]): 8 µM; MIC (Escherichia coli [26]): 4 µM
H-RRWRWWWRWRR-NH2,4,4,8,4,2,4,4,8,4,4,2,4,4,4,2,70 to 80,4,4,2,> 128,MIC95 [18]: 2 µM; MBC (Staphylococcus aureus [19]): 8 µM; MIC95 (Candida albicans [20]): 4 µM; MBC [21]: 8 µM; MBC (Staphylococcus aureus [22]): 8 µM; MFC (Candida albicans [23]): 8 µM; MIC (Candida albicans [24]): 4 µM; MIC (Candida albicans [25]): 4 µM; MIC (Escherichia coli [26]): 4 µM
H-RWRWWWRWR-NH2,4,1,16,8,4,4,4,16,4,4,8,4,2,8,2,70 to 80,4,8,4,> 128,MIC95 [18]: 2 µM; MBC (Staphylococcus aureus [19]): 2 µM; MIC95 (Candida albicans [20]): 8 µM; MBC [21]: 8 µM; MBC (Staphylococcus aureus [22]): 8 µM; MFC (Candida albicans [23]): 8 µM; MIC (Candida albicans [24]): 8 µM; MIC (Candida albicans [25]): 8 µM; MIC (Escherichia coli [26]): 4 µM
